Sampled rows, rich in hits. Any-hit rate of the full collection: about 4.4%.
NR3A LBD binder: binders of NR3A ligand-binding domain, primary screen, biophysical, differential scanning fluorimetry, uHTS; NR3A LBD differential scanning fluorimetry, Tm shift; 0% = protein alone, 100% = glycine-bound protein; hit rate 2.5% among 340,000; Glutamate receptor ionotropic, NMDA 3A (GRIN3A) ligand-binding domain; Tm shift relative to glycine control, % at 25 µM;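 active = melting temperature shift of at least 10% of the positive control shift, at one fixed dose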
MPTP inh: mitochondrial permeability transition pore inhibitors, primary screen, biochemical, isolated mouse mitochondria, absorbance; Ca2+ swelling absorbance, 30 min; inhibition, % at 10 µM; AID 602449, 2012; hit rate 1.4% among 360,000;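 active = inhibition of 50% or more, scaled per plate between neutral and stimulator controls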;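 also: 0% = DMSO wells given calcium and 100% = 1 mM EGTA wells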
EBI2 block: EBI2 receptor antagonists, beta-arrestin recruitment, primary screen, cell-based, luminescence, 7a,25-OHC stimulation, uHTS. G-protein coupled receptor 183 (Homo sapiens), P32249. 7a,25-OHC stimulated. inhibition, % at 5 µM. hit rate 0.81% among 360,000. AID 651636, 2012; in the data active = inhibition above about 38%;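 also: enzyme fragment complementation signal reports receptor beta-arrestin coupling in cells; 0% = agonist plus DMSO wells and 100% = wells without agonist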
Target sequence (P32249 whole entry, looked up, the tested form may be a part): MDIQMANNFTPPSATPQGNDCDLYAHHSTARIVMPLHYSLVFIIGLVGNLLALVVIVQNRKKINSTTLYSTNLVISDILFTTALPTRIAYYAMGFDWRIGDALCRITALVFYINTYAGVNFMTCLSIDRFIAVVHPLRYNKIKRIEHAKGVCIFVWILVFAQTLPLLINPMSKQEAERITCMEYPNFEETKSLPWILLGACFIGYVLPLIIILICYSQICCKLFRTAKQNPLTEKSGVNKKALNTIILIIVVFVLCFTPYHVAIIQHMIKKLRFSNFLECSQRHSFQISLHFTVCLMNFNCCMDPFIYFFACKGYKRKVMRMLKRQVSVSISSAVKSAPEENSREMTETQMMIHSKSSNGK
SENP1 FRET inh: human SENP1 catalytic domain inhibitors, primary screen, biochemical, FRET, uHTS. hit rate 0.21% among 360,000. inhibition, % at 10 µM. recombinant SENP1 catalytic domain, CyPet-SUMO1-YPet FRET cleavage. Sentrin-specific protease 1 (Homo sapiens), Q9P0U3;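 active = inhibition at least 30% at 10 µM, raw YFP signal under a set limit, fluorescence ratio 0.5 to 1.5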;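 also: 0% = enzyme with DMSO and 100% = no enzyme wells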
Target sequence (Q9P0U3 419-644 limits assumed): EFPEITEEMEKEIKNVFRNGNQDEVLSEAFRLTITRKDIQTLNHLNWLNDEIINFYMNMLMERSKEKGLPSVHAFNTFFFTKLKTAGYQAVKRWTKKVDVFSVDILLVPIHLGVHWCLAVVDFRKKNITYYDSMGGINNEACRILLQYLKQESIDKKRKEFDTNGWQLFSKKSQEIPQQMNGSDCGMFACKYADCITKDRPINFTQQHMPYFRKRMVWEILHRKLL
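Material – human SENP1 catalytic domain · Input – SENP1 enzyme, 20 pM final · Compound dosing – single concentration of 10 µM compound, 0.5% DMSO final · Timing – enzyme reaction for 50 min at room temperature, dark · Measured by – FRET fluorescence in CFP and YFP emission channels · Control set – no-enzyme wells low, DMSO-plus-enzyme wells high control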
EBI2 antag conf: EBI2 antagonist hit retest, beta-arrestin, confirmation, cell-based, single concentration, luminescence, 7a,25-OHC stimulation; 7a,25-OHC antagonism; shares compounds with EBI2 block; inhibition, % at 5 µM; hit rate 29% among 2,400;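 active = inhibition of at least 50%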
EBI2 ag: EBI2 agonist activity of antagonist hits, confirmation, counter-screen for EBI2 antagonist project, cell-based, single concentration, agonist mode, luminescence. EBI2-expressing cells, 60 min; 0% vehicle, 100% 7α,25-dihydroxycholesterol control. shares compounds with EBI2 block. activation, % at 5 µM. 2,400 tested, under 10 active;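 active = activation of at least 50%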
bGal counter: E. coli beta-galactosidase enzyme inhibition, confirmation, counter-screen for EBI2 antagonist project, biochemical, luminescence, single concentration. hit rate 1% among 2,400. purified beta-galactosidase, luminescent Galacton Star, 15 min. inhibition, % at 5 µM. AID 652176, 2013. shares compounds with EBI2 block;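 active = replicate-average signal at least 3 plate SD below neutral wells, shown as high inhibition, flagging enzyme-inhibiting false positives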;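 also: 0% = DMSO wells with enzyme and 100% = wells lacking enzyme; higher means stronger loss of beta-gal luminescence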
The depositor's hits bear a star; x = not tested or not shown.

SMILES	NR3A LBD binder	MPTP inh	EBI2 block	SENP1 FRET inh	EBI2 antag conf	EBI2 ag	bGal counter
O=C(OCC(=O)c1c[nH]c2ccccc12)c1ccc([N+](=O)[O-])s1	9.7	-0.3	11.8	-4.9	x	x	x
CC(=O)c1ccc(S(=O)(=O)N2CCN(CCOc3ccc(Br)cc3)CC2)cc1	-4.3	-0.8	89.6*	-0.5	58.1*	2.2	5.3
COc1cc(NC(=S)NCc2ccco2)cc(OC)c1	-0.9	-2.3	-2.4	-3.1	x	x	x
COc1cccc(CSC(C(=O)O)c2ccccc2)c1 (centres undefined)	x	-0.9	-15.7	1.7	x	x	x
COc1ccc(-n2c(Cc3cccn3C)nnc2SCC(=O)NCCc2ccccc2)cc1	1.1	-2.2	44.4*	-0.1	36.2	-0.7	4.3
C[C@]12c3[nH]c4cc(-c5ccco5)ccc4c3CCN1C(=O)[C@@H](CC(=O)NCc1cccc(C(F)(F)F)c1)C[C@@H]2C(=O)N1CCCCC1	0.3	-1.3	21.7	-42.4	x	x	x
COc1ccc(N2CCN(C(=O)CSc3ccc(C)cc3)CC2)cc1	-2.8	0.5	63.6*	2.3	58.4*	0.7	2.9
COc1ccc(/C=C/C(=O)OCC(=O)NCCCc2ccccc2)cc1OC	-1.6	-0.4	-5.5	-0.4	x	x	x
COc1ccc(NC(=O)C2CCN(S(=O)(=O)c3ccc(N4CCCC4=O)cc3)CC2)c(OC)c1	6.1	0.5	-0.3	1.5	x	x	x
CCOc1ccc(OCC(O)CN2CCN(S(=O)(=O)c3cccc(C(F)(F)F)c3)CC2)cc1 (centres undefined)	-1.4	0.3	77.5*	2.6	46.5	0.2	5.9
Cc1cccc(N(C(=O)c2snc(C(N)=O)c2N)C(C(=O)NC2CCCC2)c2ccc(C)o2)c1 (centres undefined)	1.6	1.4	51.1*	-31.9	56.3*	0.1	-15.6
O=C(c1ccc(Br)cc1)N1CCN(S(=O)(=O)c2ccccc2)CC1	-1.6	-3.2	47.2*	-0.4	38.7	-0.1	-11.5
CCCOc1ccc(N2C(=O)CC(N(CCc3ccc(OC)c(OC)c3)C(=S)Nc3ccccc3)C2=O)cc1 (centres undefined)	5.3	2.3	7.8	0.9	x	x	x
Cc1cccc(N2CCN(C(=O)/C=C/c3cccs3)CC2)c1C	-3.5	1.2	84.9*	0.6	57.5*	-0.7	-13.0
O=C(CCl)c1ccc2[nH]c(=O)oc2c1	-0.5	4.3	1.7	-4.2	x	x	x
Cc1cc(C)c2c(=O)n3c(nc2c1)C(Cc1ccccc1)NC(=O)c1cc2ccccc2cc1-3 (centres undefined)	x	-1.0	76.3*	-7.3	37.8	-1.9	-11.3
CCNC(=S)N=Nc1c(O)[nH]c2ccc([N+](=O)[O-])cc12	4.6	0.7	9.9	2.5	x	x	x
COc1ccc(S(=O)(=O)NCC2CCC(C(=O)NCC(OC)OC)CC2)cc1 (centres undefined)	0.0	-0.2	4.9	0.4	x	x	x
Cc1ccc(Cl)cc1N1CCN(C(=O)COc2ccc3c(c2)CCC3)CC1	1.7	3.2	77.5*	-2.4	42.1	-0.9	-13.0
CCOc1ccc(N=CNc2ccc(OCC)cc2)cc1	1.6	8.3	56.0*	3.3	48.1	0.2	4.5
O=C(NCc1ccccc1)C(c1ccco1)N(C(=O)c1ccccn1)c1ccc(F)cc1 (centres undefined)	-1.9	-0.3	7.2	2.5	x	x	x
Cc1ccc([N+](=O)[O-])cc1-c1ccc2cccc(C)c2n1	1.5	0.0	51.3*	3.4	39.4	0.0	3.0
O=C(CN1CCN(C(=O)C2COc3ccccc3O2)CC1)Nc1ccc(F)cc1 (centres undefined)	-1.9	1.9	0.1	-0.7	x	x	x
COc1ccc(/C=C/C(=O)N2CCN(c3ccccn3)CC2)cc1OC	-1.2	0.3	18.8	-0.3	x	x	x
Cc1n[nH]c(=O)nc1N/N=C/c1ccco1	-0.1	-0.9	-17.3	1.1	x	x	x
SMILES	NR3A LBD binder	MPTP inh	EBI2 block	SENP1 FRET inh	EBI2 antag conf	EBI2 ag	bGal counter
Cc1ccc2cc3cc(C(=O)N4CCN(C(=O)c5ccco5)CC4)sc3nc2c1	2.2	-3.0	63.3*	0.7	30.2	-1.1	-6.9
CC1CCN(Cc2c(C#N)c3ccccc3n2C)CC1	-0.3	-0.5	-3.1	-1.7	x	x	x
O=C(COc1ccc2cc(Br)ccc2c1)N1CCOCC1	1.7	-1.7	61.6*	-1.1	36.2	1.3	3.8
C[C@H]1CN([C@@H](C)CO)C(=O)Cc2cc(NC(=O)Nc3ccccc3)ccc2O[C@H]1CN(C)Cc1ccccc1	-22.2	0.9	-6.9	1.6	x	x	x
CCOC(=O)C1=C(C)N=c2sc(=Cc3ccc(OCC(=O)O)cc3)c(=O)n2C1c1ccc(SC)cc1 (centres undefined)	x	0.6	18.7	-29.6	x	x	x
Cn1ccnc1C(=O)c1cc(SCC(=O)NCc2ccccc2)nc2ccccc12	-0.7	-0.4	44.1*	2.5	-6.9	1.1	3.0
CCCCCCSc1ccc(-c2nc3ccc(C)cn3c2NC2CCCCC2)cc1	-6.0	6.0	44.8*	-51.2	22.4	1.6	8.1
Cc1ccc(CNC(=O)c2ccc(N3CCCC3=O)cc2)cc1	1.3	-1.9	62.7*	0.5	35.2	0.0	6.7
Cc1c(N(C)S(=O)(=O)c2cccc(C(=O)NCc3cccnc3)c2)c(=O)n(-c2ccccc2)n1C	x	-0.1	-0.6	-0.5	x	x	x
COc1cc(C(=O)NNC(=O)c2cc(C)[nH]n2)cc(OC)c1OC	-4.0	2.5	-6.1	-2.3	x	x	x
COc1ccc(-n2c(Cc3cccn3C)nnc2SCC(=O)Nc2ccccc2C)cc1	-2.7	0.6	55.2*	1.8	22.7	-1.1	-6.0
COc1ccc(C(=O)N2CCN(c3ccc([N+](=O)[O-])c(-n4nc(C)cc4C)c3)CC2)cc1	-5.7	1.1	59.5*	-0.5	24.2	-0.8	-5.6
COc1ccccc1N1CCN(C(=O)/C=C/c2ccc3c(c2)OCO3)CC1	0.3	-1.0	78.4*	1.9	55.6*	-0.6	-9.3
Cc1ccc(NS(=O)(=O)c2cc(C(=O)NCCSc3ccc(C)cc3)ccc2C)cc1	12.5*	35.2	44.3*	0.4	11.4	-1.7	-8.4
CSc1cc(-c2ccc(Cl)cc2)c(C(=O)NC(C)C)s1	3.5	1.2	46.7*	0.6	34.0	1.4	-0.8
